For assay [1], the system named is Pseudomonas aeruginosa. Put plainly: Antibacterial activity against colistin-resistant clinical isolate Pseudomonas aeruginosa PA101243 assessed as reduction in bacterial growth after 18 hrs by microbroth dilution method. It is filed as functional. The method in brief: (§1)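 Broth microdilution per CLSI in Mueller-Hinton broth (MHB). Overnight cultures were adjusted to 0.5 McFarland in saline, diluted 1:50 in MHB, and added at about 5 × 10^5 CFU/mL final to equal volumes of 2-fold serial dilutions of agent. Incubation was 18 h at 37 °C. MIC was the lowest concentration with no visible turbidity, confirmed by absorbance at 590 nm.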
For orientation: In broth dilution the organism is exposed to a series of concentrations in liquid medium.

For assay [2], the system named is Pseudomonas aeruginosa. In words: Potentiation of cefiderocol-induced antibiotic activity against MDR clinical isolate Pseudomonas aeruginosa PA264 assessed as MIC fold reduction at 8 ug/ml after 18 hrs by microbroth dilution method. To be noted: dose 8.0 µg/ml. It is filed as functional, organism-based. A digest of the protocol: (§2)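 Initial screen in MHB using a fixed 8 μg mL−1 of adjuvant combined with each antibiotic under 2-fold dilution. Broth microdilution used about 5 × 10^5 CFU/mL at 37 °C for 18 h, with visible turbidity read and confirmed at 590 nm. Fold-potentiation = antibiotic MIC alone ÷ antibiotic MIC with adjuvant.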

The test system of assay [3] is Escherichia coli. Put plainly: Potentiation of cefotaxime-induced antibiotic activity against Escherichia coli ATCC 25922 assessed as MIC fold reduction at 8 ug/ml after 18 hrs by microbroth dilution method. It is filed as functional. The following applies: dose 8 µg/ml. A digest of the protocol:
as §2

The subject of assay [4] is Pseudomonas aeruginosa. In words: Antibacterial activity against MDR clinical isolate Pseudomonas aeruginosa PA259 assessed as potentiation of cefiderocol antibacterial activity by measuring FIC index after 18 hrs by microbroth dilution method. It is filed as functional. A digest of the protocol:
(§3)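 Checkerboard in MHB. Cefiderocol was 2-fold serially diluted along one axis and the adjuvant along the other. Inoculum was prepared from 0.5 McFarland saline suspensions diluted 1:50 in MHB, giving about 5 × 10^5 CFU/mL final. Plates ran 18 h at 37 °C, with turbidity confirmed at 590 nm. FIC = combination MIC ÷ MIC alone for each agent, and FIC index = sum of both. Interpretation: ≤0.5 synergy, >0.5–4 additive, >4 antagonism.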

In assay [5] the test system is Pseudomonas aeruginosa. In words: Potentiation of cefiderocol-induced antibiotic activity against MDR clinical isolate Pseudomonas aeruginosa PA259 assessed as MIC fold reduction at 8 ug/ml after 18 hrs by microbroth dilution method. To be noted: dose 8 µg/ml.
Assay [6] has as its system Acinetobacter baumannii. Put plainly: Antibacterial activity against Acinetobacter baumannii ATCC 17978 assessed as reduction in bacterial growth after 18 hrs in presence of cefiderocol by microbroth dilution method. It is filed as functional. A digest of the protocol:
(§4)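 Checkerboard in Mueller-Hinton broth: cefiderocol 2-fold diluted on one axis, adjuvant 2-fold on the other. Overnight cultures were adjusted to 0.5 McFarland in saline, diluted 1:50 in MHB, and inoculated at about 5 × 10^5 CFU/mL. Incubation was 18 h at 37 °C. Turbidity was read visually and confirmed at 590 nm. FIC index = FIC of antibiotic + FIC of adjuvant; ≤0.5 synergy, >4 antagonism.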

Assay [7] deals with Acinetobacter baumannii. In words: Potentiation of niclosamide-induced antibiotic activity against Acinetobacter baumannii ATCC 17978 assessed as MIC fold reduction at 8 ug/ml after 18 hrs by microbroth dilution method. It is filed as functional. The following applies: dose 8 µg/ml.
In assay [8] the test system is Pseudomonas aeruginosa. In words: Antibacterial activity against colistin-resistant clinical isolate Pseudomonas aeruginosa PA114228 assessed as potentiation of cefiderocol antibacterial activity by measuring FIC index after 18 hrs by microbroth dilution method. It is filed as functional. A digest of the protocol: (§5)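 Checkerboard in MHB (iron-replete, not iron-depleted CAMHB). Cefiderocol was 2-fold serially diluted along one axis and the adjuvant along the other. Inoculum was 0.5 McFarland diluted 1:50, about 5 × 10^5 CFU/mL final. Incubation was 18 h at 37 °C, with turbidity read visually and confirmed at 590 nm. FIC was the MIC in combination over the MIC alone for each agent, and the FIC index was their sum. Cut-offs were ≤0.5 synergy, >0.5–4 additive, >4 antagonism.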

The test system of assay [9] is Pseudomonas aeruginosa. Put plainly: Potentiation of moxifloxacin-induced antibiotic activity against Pseudomonas aeruginosa PA263 assessed as MIC fold reduction in ID-CAMHB condition at 8 ug/ml after 18 hrs by microbroth dilution method. It is filed as functional, organism-based. To be noted: dose 8.0 µg/ml.
Assay [10] deals with Pseudomonas aeruginosa. In words: Antibacterial activity against MDR clinical isolate Pseudomonas aeruginosa PA100036 assessed as reduction in bacterial growth after 18 hrs in presence of cefiderocol by microbroth dilution method. It is filed as functional. The method in brief:
as §3

Another assay relates to Staphylococcus aureus. Put plainly: Antibacterial activity against methicillin-resistant Staphylococcus aureus ATCC 33592 assessed as reduction in bacterial growth after 18 hrs by microbroth dilution method. It is filed as functional. The method in brief: as §1
In assay [11] the test system is Pseudomonas aeruginosa. Put plainly: Antibacterial activity against MDR clinical isolate Pseudomonas aeruginosa PA88949 assessed as reduction in bacterial growth after 18 hrs by microbroth dilution method. It is filed as functional. A digest of the protocol:
as §1

Assay [12] relates to Escherichia coli. In words: Potentiation of sulfamethoxazole-induced antibiotic activity against Escherichia coli ATCC 25922 assessed as MIC fold reduction at 8 ug/ml after 18 hrs by microbroth dilution method. It is filed as functional. To be noted: dose 8 µg/ml.
Assay [13] deals with Pseudomonas aeruginosa. In words: Potentiation of chloamphenicol-induced antibiotic activity against Pseudomonas aeruginosa PAO1 assessed as MIC fold reduction at 8 ug/ml after 18 hrs by microbroth dilution method. It is filed as functional. To be noted: dose 8 µg/ml. The method in brief: (§6)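 Adjuvant held at a fixed 8 μg/mL while the antibiotic was 2-fold serially diluted in Mueller-Hinton broth (MHB), per CLSI microbroth dilution. Overnight cultures were adjusted in saline to 0.5 McFarland, then diluted 1:50 in MHB to about 5 × 10^5 CFU/mL final, and incubated 18 h at 37 °C. MIC was the lowest concentration with no visible turbidity, confirmed at 590 nm. Fold potentiation = MIC alone / MIC with adjuvant.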

Assay [14] relates to Pseudomonas aeruginosa. In words: Antibacterial activity against MDR clinical isolate Pseudomonas aeruginosa PA101885 assessed as reduction in bacterial growth after 18 hrs in presence of cefiderocol by microbroth dilution method. It is filed as functional. A digest of the protocol:
as §5

Assay [15] deals with Enterobacter cloacae. In words: Antibacterial activity against Enterobacter cloacae 118564 assessed as reduction in bacterial growth after 18 hrs by microbroth dilution method. It is filed as functional. A digest of the protocol: (§7)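 CLSI microbroth dilution in MHB. Overnight cultures were adjusted to 0.5 McFarland in saline, diluted 1:50, and inoculated at about 5 × 10^5 CFU/mL. Agents were 2-fold serially diluted and incubated 18 h at 37 °C. MIC is the lowest concentration without visible turbidity, confirmed by absorbance at 590 nm. Medium with and without cells served as controls.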

The test system of assay [16] is Acinetobacter baumannii. In words: Potentiation of linezolid-induced antibiotic activity against Acinetobacter baumannii ATCC 17978 assessed as MIC fold reduction at 8 ug/ml after 18 hrs by microbroth dilution method. It is filed as functional. To be noted: dose 8 µg/ml. A digest of the protocol:
as §6

Assay [17] deals with Acinetobacter baumannii. In words: Antibacterial activity against Acinetobacter baumannii LAC-4 assessed as reduction in bacterial growth after 18 hrs in presence of cefiderocol by microbroth dilution method. It is filed as functional. The method in brief:
as §4

For assay [18], the system named is Enterobacter cloacae. In words: Antibacterial activity against Enterobacter cloacae 121187 assessed as reduction in bacterial growth after 18 hrs by microbroth dilution method. It is filed as functional. The method in brief:
as §7

Assay [19] deals with Pseudomonas aeruginosa. Put plainly: Potentiation of cefiderocol-induced antibiotic activity against MDR clinical isolate Pseudomonas aeruginosa PA260 assessed as MIC fold reduction at 8 ug/ml after 18 hrs by microbroth dilution method. To be noted: dose 8.0 µg/ml. It is filed as functional, organism-based. A digest of the protocol:
as §2

In the next assay the test system is Klebsiella pneumoniae. Put plainly: Antibacterial activity against Klebsiella pneumoniae KP113250 assessed as reduction in bacterial growth after 18 hrs by microbroth dilution method. It is filed as functional. A digest of the protocol:
as §7

The subject of assay [20] is Acinetobacter baumannii. Put plainly: Potentiation of pleuromutilin-induced antibiotic activity against Acinetobacter baumannii ATCC 17978 assessed as MIC fold reduction at 8 ug/ml after 18 hrs by microbroth dilution method. It is filed as functional. To be noted: dose 8 µg/ml.
Assay [21] deals with Acinetobacter baumannii. In words: Potentiation of doxycycline-induced antibiotic activity against Acinetobacter baumannii ATCC 17978 assessed as MIC fold reduction at 8 ug/ml after 18 hrs by microbroth dilution method. To be noted: dose 8 µg/ml. It is filed as functional. The method in brief: as §6

This note sets out measurements from ChEMBL document CHEMBL5136969, “A niclosamide-tobramycin hybrid adjuvant potentiates cefiderocol against P. aeruginosa” (2021).

By MIC is commonly meant the lowest concentration found to suppress growth.

Active and inactive are the calls of the source.

With `NC[C@H]1O[C@H](O[C@H]2[C@H](OCCCCc3cn(-c4ccc(NC(=O)c5cc(Cl)ccc5O)cc4)nn3)[C@@H](O[C@H]3O[C@H](CO)[C@@H](O)[C@H](N)[C@H]3O)[C@H](N)C[C@@H]2N)[C@H](N)C[C@@H]1O`, the MIC is over 128 µg/mL with Pseudomonas aeruginosa [1]; 16 µg/mL in the assay on Acinetobacter baumannii [6]; 0.25 µg/mL in the assay on Pseudomonas aeruginosa [10]; over 128 µg/mL in the assay on Staphylococcus aureus; over 128 µg/mL in the assay on Pseudomonas aeruginosa [11]; 2 µg/mL with Pseudomonas aeruginosa [14]. Further, the MIC in the assay on Enterobacter cloacae [15] is over 128 µg/mL; with Acinetobacter baumannii [17] it was 0.25 µg/mL; with Enterobacter cloacae [18], over 128 µg/mL; in the assay on Klebsiella pneumoniae, over 128 µg/mL. In addition, the outcome in the assay with Pseudomonas aeruginosa [2], in the assay with Pseudomonas aeruginosa [9] and with Pseudomonas aeruginosa [19] was Active. Besides, the “fold change (FC)” value was determined as 4 in the assay on Escherichia coli [3]; 32 in the assay with Pseudomonas aeruginosa [5]; 4 with Acinetobacter baumannii [7]; 4 in the assay with Escherichia coli [12]; 4 in the assay on Pseudomonas aeruginosa [13]; 4 with Acinetobacter baumannii [16]. The “fold change (FC)” value in the assay on Acinetobacter baumannii [20] and with Acinetobacter baumannii [21] was 4 throughout. Also, the FIC in the assay on Pseudomonas aeruginosa [4] worked out at 0.031; in the assay with Pseudomonas aeruginosa [8] it was 1.
